Our source for the Activity and viability values is ChEMBL document CHEMBL1154269, “Isolation and structural elucidation of euryjanicins B-D, proline-containing cycloheptapeptides from the Caribbean marine sponge Prosuberites laughlini” (2009).

One assay relates to Influenza A virus. Put plainly: Antiviral activity against Influenza A H5N1. The assay is classed as functional, organism-based.
The next assay has as its system Hepatitis B virus. The assay is described as follows: Antiviral activity against HBV. It is filed as functional, organism-based.
Another assay relates to Plasmodium falciparum. Put plainly: Antimalarial activity against Plasmodium falciparum W2 clone after 48 hrs by fluorescence microplate reader assay. The assay is classed as functional, organism-based.
The test system of a further assay is Human alphaherpesvirus 2. The assay is described as follows: Antiviral activity against HSV2. It is filed as functional, organism-based.
In another assay the test system is UO-31. The assay is described as follows: Cytotoxicity against human UO31 cells assessed as viable cells at 10 uM after 48 hrs by sulforhodamine B assay. The assay is classed as functional. To be noted: UO-31, 48 h, read-out: Activity. The gist of the method: (§1)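 Tested at a single high dose of 10−5 M across the full NCI 60 human cancer cell line panel. Read-out is percent growth of treated cells.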
A general note: Sulforhodamine B stains cellular protein and so reports cell mass.

Another assay concerns NCI-H522. Put plainly: Cytotoxicity against human NCI-H522 cells assessed as cell viability at 10 uM after 48 hrs by sulforhodamine B assay. It is filed as functional. As to conditions: NCI-H522, 48 h, read-out: Activity. An outline of the steps: as §1
The subject of the next assay is IGROV-1. Put plainly: Cytotoxicity against human IGROV1 cells assessed as viable cells at 10 uM after 48 hrs by sulforhodamine B assay. To be noted: IGROV-1, 48 h, read-out: Activity. The assay is classed as functional. An outline of the steps: as §1
The subject of assay [1] is Respiratory syncytial virus. The assay is described as follows: Antiviral activity against RSV A. The assay is classed as functional, organism-based.
The next assay has as its system LOX IMVI. The assay is described as follows: Cytotoxicity against human LOXIMVI cells assessed as viable cells at 10 uM after 48 hrs by sulforhodamine B assay. It is filed as functional. To be noted: read-out: Activity. An outline of the steps:
as §1

The subject of assay [2] is Mycobacterium tuberculosis. Put plainly: Antituberculosis activity against Mycobacterium tuberculosis […] by alamar blue assay. The assay is classed as functional, organism-based. On the technique in general: The colour change of resazurin is a common sign of viable cells or microbes.
In a further assay the test system is Microglia. Put plainly: Antiinflammatory activity in LPS-stimulated rat neonatal microglia assessed as inhibition of PMA-stimulated superoxide anion production. It is filed as functional.
The next assay relates to West Nile virus. The assay is described as follows: Antiviral activity against WNV. The assay is classed as functional, organism-based.
For a further assay, the system named is Rift Valley fever virus. Put plainly: Antiviral activity against Rift Valley fever virus. The assay is classed as functional, organism-based.
The next assay concerns Influenza B virus. Put plainly: Antiviral activity against Influenza B. The assay is classed as functional, organism-based.
The next assay deals with Human alphaherpesvirus 1. The assay is described as follows: Antiviral activity against HSV1. It is filed as functional, organism-based.

Molecules are shown by their SMILES. Active and inactive are the calls of the source. No cut-off for these calls is given here. Where a SMILES comes first, the peptide text is derived from it.

As to `CC(C)[C@@H]1NC(=O)[C@H](Cc2ccccc2)NC(=O)[C@@H]2CCCN2C(=O)[C@H]([C@@H](C)O)NC(=O)[C@H](C)NC(=O)[C@@H]2CCCN2C(=O)[C@@H]2CCCN2C1=O` [EURYJANICIN B] (cyclo(ATPFVPP)), the outcome (in the assay with Influenza A virus; in the assay with Hepatitis B virus; in the assay with Plasmodium falciparum; with Human alphaherpesvirus 2; in [1]; in assay [2]) was inactive. Further, the result with Microglia, in the assay on West Nile virus, in the assay with Rift Valley fever virus, in the assay on Influenza B virus and in the assay with Human alphaherpesvirus 1 was inactive. The viability at 10 µM was determined as 76.3% with UO-31, 83.9% in the assay with NCI-H522, 91.3% in the assay on IGROV-1 and 88.6% in the assay on LOX IMVI.

For `CC[C@@H](C)[C@@H]1NC(=O)[C@@H]2CCCN2C(=O)[C@H](CO)NC(=O)[C@H](Cc2ccccc2)NC(=O)[C@H]([C@H](C)CC)NC(=O)[C@@H]2CCCN2C(=O)[C@H](Cc2ccccc2)NC1=O` [EURYJANICIN D], the result (in the assay on Influenza A virus; with Hepatitis B virus; in the assay on Plasmodium falciparum; with Human alphaherpesvirus 2; in [1]; in assay [2]) was inactive. Also, the result in the assay on Microglia, with West Nile virus, in the assay with Rift Valley fever virus, in the assay with Influenza B virus and in the assay with Human alphaherpesvirus 1 was inactive. Moreover, the viability at 10 µM worked out at 82.7% with UO-31, 94.6% in the assay on NCI-H522, 100% in the assay on IGROV-1 and 87.6% in the assay with LOX IMVI.

`CC[C@@H](C)[C@@H]1NC(=O)[C@@H]2CCCN2C(=O)[C@H](Cc2ccccc2)NC(=O)[C@H](CC(C)C)NC(=O)[C@@H]2CCCN2C(=O)[C@H]([C@H](C)CC)NC(=O)[C@H](CO)NC1=O` [EURYJANICIN C]: the outcome (in the assay with Influenza A virus; in the assay with Hepatitis B virus; in the assay on Plasmodium falciparum; in the assay on Human alphaherpesvirus 2; in assay [1]; in [2]) was inactive. Also, the result in the assay on Microglia, with West Nile virus, with Rift Valley fever virus, in the assay with Influenza B virus and in the assay with Human alphaherpesvirus 1 was inactive. In addition, the viability at 10 µM in the assay with UO-31 came out at 83.4%; with NCI-H522, 95.1%; with IGROV-1, 100%; in the assay on LOX IMVI, 88%.

Take `CC[C@H](C)[C@@H]1NC(=O)[C@H]([C@@H](C)CC)NC(=O)[C@H]([C@@H](C)CC)NC(=O)[C@@H]2CCCN2C(=O)[C@H]([C@H](C)O)NC(=O)[C@@H]2CCCN2C(=O)[C@@H]2CCCN2C(=O)[C@H](CC(C)C)NC1=O` [DOMINICIN]: the result (with Influenza A virus; in the assay with Hepatitis B virus; in the assay on Plasmodium falciparum; in the assay with Human alphaherpesvirus 2; in assay [1]; in assay [2]) was inactive. The outcome in the assay with Microglia, with West Nile virus, with Rift Valley fever virus, with Influenza B virus and in the assay on Human alphaherpesvirus 1 was inactive. Besides, the viability at 10 µM is 32.8% in the assay on UO-31, 100% with NCI-H522, 100% with IGROV-1 and 100% in the assay with LOX IMVI.
